Compound activity (PubChem)
M4 antag – human M4 muscarinic receptor antagonists, primary screen, CHO cells, Fluo-8 calcium fluorescence; CHO-hM4 cells, ACh EC80; AID 624125, 2012; 360,000 compounds, 0.73% hits; Muscarinic acetylcholine receptor M4 (Homo sapiens), P08173; inhibition, % at 3 µM;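 active = inhibition above its plate's cutoff, the mean inhibition of sample wells plus 3 SD, cut at about 27% in these data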;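 also: 0% = acetylcholine EC80 with DMSO and 100% = DMSO without agonist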
Target sequence (P08173 whole entry, looked up): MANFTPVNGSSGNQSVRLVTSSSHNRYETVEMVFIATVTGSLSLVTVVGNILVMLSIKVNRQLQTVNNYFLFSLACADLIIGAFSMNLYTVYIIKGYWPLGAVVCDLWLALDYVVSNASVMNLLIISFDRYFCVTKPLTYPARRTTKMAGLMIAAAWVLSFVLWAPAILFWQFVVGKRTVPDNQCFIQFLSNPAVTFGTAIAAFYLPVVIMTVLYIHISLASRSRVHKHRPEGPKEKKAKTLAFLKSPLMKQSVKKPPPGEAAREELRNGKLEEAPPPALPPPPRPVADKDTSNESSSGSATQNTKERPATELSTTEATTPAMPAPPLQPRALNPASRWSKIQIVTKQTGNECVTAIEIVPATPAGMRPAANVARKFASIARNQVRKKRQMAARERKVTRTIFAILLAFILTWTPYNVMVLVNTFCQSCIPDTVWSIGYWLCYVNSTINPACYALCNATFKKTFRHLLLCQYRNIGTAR
CHRM4 agonist – human M4 muscarinic receptor agonists, primary screen, CHO-K1 cells, Fluo-8 calcium fluorescence; Muscarinic acetylcholine receptor M4 (Homo sapiens), P08173; CHO-K1 hM4/Gqi5; vehicle 0%, full acetylcholine response 100%; activation, % at 3 µM; 360,000 compounds, 0.14% hits; AID 624127, 2012;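 active = activation above the run mean over all test wells plus 3 SD, cut at about 32% in these data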;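 also: peak over basal fluorescence ratio per well then scaled between controls; 0% = DMSO wells and 100% = acetylcholine at EC100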
M5 antag – human M5 muscarinic receptor antagonists, primary screen, CHO cells, Fluo-8 calcium fluorescence; 360,000 compounds, 0.59% hits; CHO-hM5 cells, ACh EC80; inhibition, % at 3 µM;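 active = inhibition above a per-plate cutoff, the mean of that plate's test compounds plus 3 SD, cut at about 27% in these data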;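 also: 0% = acetylcholine EC80 with DMSO and 100% = DMSO without agonist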
CHRM5 PAM – human M5 muscarinic receptor positive allosteric modulators, primary screen, CHO-K1 cells, Fluo-8 calcium fluorescence; CHO-K1 hM5, ACh EC20 PAM; 0% = ACh EC20, 100% = ACh EC100; 360,000 compounds, 0.3% hits; activation, % at 3 µM; Muscarinic acetylcholine receptor M5 (Homo sapiens), P08912;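 active = activation above the run cutoff, the mean activation of all test compounds plus 3 SD, cut at about 18% in these data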
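system = human M5 receptor in CHO-K1 cells | compound = one concentration, 3 µM final (nominal) | schedule = Post-acetylcholine fluorescence recording 140 s | signal = Fluo-8 calcium dye fluorescence, kinetic read | benchmarks = low control EC20 acetylcholine (0%), high control EC100 acetylcholine (100%) | repeats = singlicate, one well per test compound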
CHRM4 PAM – human M4 muscarinic receptor positive allosteric modulators, primary screen, CHO-K1 cells, Fluo-8 calcium fluorescence; activation, % at 3 µM; 360,000 compounds, 0.4% hits; CHO-K1 hM4/Gqi5, ACh EC20; 0% = ACh EC20, 100% = maximal ACh;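 active = activation above its plate's cutoff, the mean activation of sample wells plus 3 SD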
CHRM5 agonist – human M5 muscarinic receptor agonists, primary screen, CHO-K1 cells, Fluo-8 calcium fluorescence. activation, % at 3 µM. Muscarinic acetylcholine receptor M5 (Homo sapiens), P08912. CHO-K1 hM5 cells; 0% DMSO wells, 100% maximal acetylcholine response. 360,000 compounds, 0.19% hits. AID 624037, 2012;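 active = activation above the run's mean over test compounds plus 3 SD, cut at about 23% in these data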;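 also: signal is peak over basal fluorescence ratio across the kinetic read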
Numbers without * were called inactive. Rows were chosen to be rich in hits. Some 1.9% of all compounds tested hit in one or more screens of this group.

SMILES	M4 antag	CHRM4 agonist	M5 antag	CHRM5 PAM	CHRM4 PAM	CHRM5 agonist
CC1CN(C(=O)N(C)C)CCN1C(=O)N(C)C (stereo not drawn)	30.9*	0.4	6.8	-4.2	13.1	-2.1
COc1ccccc1C(CNC(=O)c1cccc(S(=O)(=O)N2c3ccccc3CC2C)c1)N(C)C (stereo not drawn)	20.5	2.9	77.8*	-47.2	-16.2	-11.2
S=C(NCc1ccccc1)Nc1ccc(Cl)cc1	4.5	20.0	18.1	-20.6	-12.0	3.6
CC[n+]1ccccc1/C=C/c1ccc(N(C)C)cc1	2.1	1.4	-2.2	0.5	0.8	-4.2
CCN1C(=NCCCCO)N[C@@H](c2cccc(F)c2)C(C(=O)OC)=C1C	-10.8	-0.4	-1.2	4.7	23.1*	-6.4
CC(CN1c2ccccc2Sc2ccccc21)N(C)C (stereo not drawn)	98.7*	1.1	98.6*	-18.0	-18.6	-0.4
c1ccc(C2=NNC(c3ccco3)=Nc3ccccc32)cc1	0.4	0.0	-1.0	2.3	0.7	-0.6
CCN1CCN(C(C(=O)NC2CCCCC2)c2cc3ccccc3o2)CC1 (stereo not drawn)	7.8	1.3	-13.1	-3.6	-5.9	-0.6
CCCC(C(=O)Nc1ccc(S(=O)(=O)N2CCOCC2)cc1)c1ccccc1 (stereo not drawn)	4.4	22.1	5.2	-5.8	-5.3	23.3*
CC1=C(CC(=O)O)c2cc(F)ccc2/C1=C/c1ccc(S(C)=O)cc1 (stereo not drawn)	2.9	1.8	1.2	-2.2	-3.6	1.4
Cc1ccc(NC(=S)NCC2CCCO2)cc1 (stereo not drawn)	-2.8	1.7	-10.3	0.4	26.0*	-2.0
CCCC(=O)Nc1ccc2c(c1)nc1n2CCOC1	3.1	0.8	-10.0	4.7	31.0*	3.0
O=C(NCc1cccnc1)Nc1cccc([N+](=O)[O-])c1	-2.9	1.5	27.9*	-10.8	-0.9	-5.4
Cc1ccc(S(=O)(=O)N2CCC(C(N)=O)CC2)cc1C(=O)NC1CCCCC1	-7.0	0.3	-6.5	10.9	20.6*	2.2
c1ccc(-c2csc3ncnc(NCc4ccccn4)c23)cc1	16.8	15.5	18.3	-18.1	-40.5	-9.2
O=C(COC(=O)CCC(=O)c1cccs1)Nc1cccc(S(=O)(=O)N2CCOCC2)c1	-5.6	4.0	-5.2	-1.9	-1.0	-1.7
O=C1CSC(c2ccccc2F)N1c1ccccc1 (stereo not drawn)	-7.0	37.1*	-3.1	-7.1	6.0	-6.3
COc1ccc(-c2cn3cccnc3n2)cc1NS(=O)(=O)c1ccccc1	-7.9	1.8	-3.6	-1.4	6.6	-0.7
N#Cc1c(Cl)nsc1NN	23.3	19.5	30.9*	-19.8	-17.0	10.3
O=C(Nc1ccccc1)Nc1csc2ccccc12	11.4	15.9	29.3*	-28.6	-8.4	10.1
Oc1c(Cl)cc(Cl)cc1CNc1nc2ccccc2[nH]1	18.4	10.4	36.8*	-20.4	-11.2	0.4
Cc1ccc(-c2nnnn2C2C/C(=N\NC(N)=S)C3OCC2O3)cc1 (stereo not drawn)	-9.3	-0.2	2.9	11.3	0.3	-4.8
CC(=O)N(C)c1ccc(NC(=O)Nc2ccc(Cl)cc2)cc1	26.3	26.9	28.9*	-29.3	-14.3	7.3
O=C(COC(=O)c1ccc([N+](=O)[O-])o1)Nc1ncc(Cl)cc1Cl	-2.5	0.7	11.0	-13.9	2.1	1.8
Cc1nnc(N(CCC#N)CCC#N)s1	-0.5	0.3	6.6	-0.8	14.4	-0.5
C[C@@H]1ON(C)[C@H]2C[C@H]3c4[nH]c5ccc(-c6ccc7c(c6)OCO7)cc5c4CCN3C[C@@H]12	-12.3	14.8	-0.7	3.8	-5.1	2.0
CC(C)(C)n1nnnc1C(c1ccccc1)N1CCN(c2ncccc2C(F)(F)F)CC1 (stereo not drawn)	-0.8	9.6	2.1	-5.5	-8.9	1.2
